Results: ChEMBL document CHEMBL5696442, “Discovery of type II inhibitors of TGFβ-activated kinase 1 (TAK1) and mitogen-activated protein kinase kinase kinase kinase 2 (MAP4K2)” (J Med Chem, 2015)
Activity calls are given as the source filed them. No cut-off for these calls is given here.

Columns and labels:
[1] = test system: L929; assay: Inhibition of TNF alpha induced IKKalpha/beta phosphorylation level in mouse L929 cells at 100 nM preincubated for 30 mins followed by TNF alpha stimulation and measured after 5 mins by Western blot analysis; type: functional, cell-based
Outline: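 Mouse L929 cells were pretreated with compound at 100 nM for 30 min, then stimulated with TNFα for 5 min. Lysates were Western blotted for phospho-IKKα/β, with tubulin as loading control.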

[2] = target: Mitogen-activated protein kinase kinase kinase kinase 4 (Homo sapiens, UniProt O95819); assay: Inhibition of ZC1/HGK Lys2 labeling site in human A-375 cells at 0.5 uM by KiNativ Profiling analysis relative to control; type: cell-based
Mitogen-activated protein kinase kinase kinase kinase 4, sequence (O95819 2-1239 limits assumed): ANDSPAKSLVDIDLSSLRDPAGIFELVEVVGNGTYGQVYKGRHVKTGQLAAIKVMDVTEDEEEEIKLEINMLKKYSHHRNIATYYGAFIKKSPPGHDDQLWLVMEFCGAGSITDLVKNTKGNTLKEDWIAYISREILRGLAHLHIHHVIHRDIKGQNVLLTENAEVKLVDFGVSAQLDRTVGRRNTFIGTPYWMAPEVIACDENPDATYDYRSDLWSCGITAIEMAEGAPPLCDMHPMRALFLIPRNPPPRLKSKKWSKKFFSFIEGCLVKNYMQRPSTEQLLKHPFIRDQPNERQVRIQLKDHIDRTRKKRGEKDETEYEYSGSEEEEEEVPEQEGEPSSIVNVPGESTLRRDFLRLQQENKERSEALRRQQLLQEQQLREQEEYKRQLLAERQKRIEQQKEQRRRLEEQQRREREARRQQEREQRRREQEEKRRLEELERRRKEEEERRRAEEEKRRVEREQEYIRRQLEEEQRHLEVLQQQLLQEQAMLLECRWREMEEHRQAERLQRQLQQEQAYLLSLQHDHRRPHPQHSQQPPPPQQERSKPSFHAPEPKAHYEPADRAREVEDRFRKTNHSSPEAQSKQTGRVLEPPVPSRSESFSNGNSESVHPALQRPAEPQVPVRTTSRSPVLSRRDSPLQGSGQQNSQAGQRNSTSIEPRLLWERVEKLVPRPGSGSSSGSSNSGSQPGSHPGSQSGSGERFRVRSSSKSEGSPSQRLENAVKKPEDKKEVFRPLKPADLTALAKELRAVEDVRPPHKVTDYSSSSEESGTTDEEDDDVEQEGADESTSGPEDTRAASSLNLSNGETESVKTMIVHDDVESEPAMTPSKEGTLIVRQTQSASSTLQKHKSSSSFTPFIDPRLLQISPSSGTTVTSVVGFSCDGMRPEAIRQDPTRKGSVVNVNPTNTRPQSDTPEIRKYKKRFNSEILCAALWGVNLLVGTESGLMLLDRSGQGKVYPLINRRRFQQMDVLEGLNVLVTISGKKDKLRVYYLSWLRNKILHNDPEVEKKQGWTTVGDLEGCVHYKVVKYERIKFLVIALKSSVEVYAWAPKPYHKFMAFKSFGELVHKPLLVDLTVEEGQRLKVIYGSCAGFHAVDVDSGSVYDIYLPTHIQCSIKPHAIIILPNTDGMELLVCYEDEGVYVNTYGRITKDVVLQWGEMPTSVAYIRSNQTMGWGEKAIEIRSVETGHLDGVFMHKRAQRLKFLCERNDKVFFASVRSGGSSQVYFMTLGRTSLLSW

[3] = target: T1, NUAK family SNF1-like kinase 2 (Homo sapiens) (UniProt Q9H093); assay: Inhibition of NuaK2 Lys1 labeling site in human A-375 cells at 0.5 uM by KiNativ Profiling analysis relative to control; type: cell-based
T1 sequence (whole entry): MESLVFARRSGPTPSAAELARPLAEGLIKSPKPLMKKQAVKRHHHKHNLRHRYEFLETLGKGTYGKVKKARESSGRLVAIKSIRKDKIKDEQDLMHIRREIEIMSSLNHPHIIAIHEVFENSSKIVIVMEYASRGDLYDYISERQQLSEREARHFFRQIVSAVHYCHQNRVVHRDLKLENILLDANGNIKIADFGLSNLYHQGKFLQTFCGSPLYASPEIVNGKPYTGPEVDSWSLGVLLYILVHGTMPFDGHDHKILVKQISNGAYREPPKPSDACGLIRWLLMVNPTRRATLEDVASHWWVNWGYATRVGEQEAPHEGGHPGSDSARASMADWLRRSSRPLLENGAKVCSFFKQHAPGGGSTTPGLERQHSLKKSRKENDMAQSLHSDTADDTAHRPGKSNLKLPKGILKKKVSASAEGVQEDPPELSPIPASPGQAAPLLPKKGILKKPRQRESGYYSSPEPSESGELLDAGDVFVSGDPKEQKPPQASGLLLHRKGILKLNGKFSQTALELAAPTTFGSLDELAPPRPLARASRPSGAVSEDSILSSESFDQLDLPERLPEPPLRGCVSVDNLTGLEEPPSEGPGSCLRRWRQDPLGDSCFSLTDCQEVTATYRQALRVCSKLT

[4] = target: Dual specificity mitogen-activated protein kinase kinase 1 (Homo sapiens) (UniProt Q02750); assay: Inhibition of MAP2K1 Lys2 labeling site harbouring DVKPSNILVNSR in human A-375 cells at 0.05 uM by KiNativ Profiling analysis relative to control; type: cell-based
[5] = target: Serine/threonine-protein kinase 38 (Homo sapiens) (UniProt Q15208); assay: Inhibition of NDR1 Lys2 labeling site in human A-375 cells at 0.05 uM by KiNativ Profiling analysis relative to control; type: cell-based
[6] = target: Interleukin-1 receptor-associated kinase 1 (Homo sapiens) (UniProt P51617); assay: Inhibition of IRAK1 Lys2 labeling site in human A-375 cells at 5 uM by KiNativ Profiling analysis relative to control; type: cell-based
[7] = target: Tyrosine-protein kinase Fer (Homo sapiens, UniProt P16591); assay: Inhibition of FER Lys1 labeling site harbouring DKTSVAVKTCKEDLPQELK in human A-375 cells at 0.5 uM by KiNativ Profiling analysis relative to control; type: cell-based
[8] = target: eIF-2-alpha kinase GCN2 (Homo sapiens) (UniProt Q9P2K8); assay: Inhibition of GCN2 domain2 Lys1 labeling site in human A-375 cells at 5 uM by KiNativ Profiling analysis relative to control; type: cell-based
eIF-2-alpha kinase GCN2 (Homo sapiens), sequence (Q9P2K8 whole entry, the tested form may be a part): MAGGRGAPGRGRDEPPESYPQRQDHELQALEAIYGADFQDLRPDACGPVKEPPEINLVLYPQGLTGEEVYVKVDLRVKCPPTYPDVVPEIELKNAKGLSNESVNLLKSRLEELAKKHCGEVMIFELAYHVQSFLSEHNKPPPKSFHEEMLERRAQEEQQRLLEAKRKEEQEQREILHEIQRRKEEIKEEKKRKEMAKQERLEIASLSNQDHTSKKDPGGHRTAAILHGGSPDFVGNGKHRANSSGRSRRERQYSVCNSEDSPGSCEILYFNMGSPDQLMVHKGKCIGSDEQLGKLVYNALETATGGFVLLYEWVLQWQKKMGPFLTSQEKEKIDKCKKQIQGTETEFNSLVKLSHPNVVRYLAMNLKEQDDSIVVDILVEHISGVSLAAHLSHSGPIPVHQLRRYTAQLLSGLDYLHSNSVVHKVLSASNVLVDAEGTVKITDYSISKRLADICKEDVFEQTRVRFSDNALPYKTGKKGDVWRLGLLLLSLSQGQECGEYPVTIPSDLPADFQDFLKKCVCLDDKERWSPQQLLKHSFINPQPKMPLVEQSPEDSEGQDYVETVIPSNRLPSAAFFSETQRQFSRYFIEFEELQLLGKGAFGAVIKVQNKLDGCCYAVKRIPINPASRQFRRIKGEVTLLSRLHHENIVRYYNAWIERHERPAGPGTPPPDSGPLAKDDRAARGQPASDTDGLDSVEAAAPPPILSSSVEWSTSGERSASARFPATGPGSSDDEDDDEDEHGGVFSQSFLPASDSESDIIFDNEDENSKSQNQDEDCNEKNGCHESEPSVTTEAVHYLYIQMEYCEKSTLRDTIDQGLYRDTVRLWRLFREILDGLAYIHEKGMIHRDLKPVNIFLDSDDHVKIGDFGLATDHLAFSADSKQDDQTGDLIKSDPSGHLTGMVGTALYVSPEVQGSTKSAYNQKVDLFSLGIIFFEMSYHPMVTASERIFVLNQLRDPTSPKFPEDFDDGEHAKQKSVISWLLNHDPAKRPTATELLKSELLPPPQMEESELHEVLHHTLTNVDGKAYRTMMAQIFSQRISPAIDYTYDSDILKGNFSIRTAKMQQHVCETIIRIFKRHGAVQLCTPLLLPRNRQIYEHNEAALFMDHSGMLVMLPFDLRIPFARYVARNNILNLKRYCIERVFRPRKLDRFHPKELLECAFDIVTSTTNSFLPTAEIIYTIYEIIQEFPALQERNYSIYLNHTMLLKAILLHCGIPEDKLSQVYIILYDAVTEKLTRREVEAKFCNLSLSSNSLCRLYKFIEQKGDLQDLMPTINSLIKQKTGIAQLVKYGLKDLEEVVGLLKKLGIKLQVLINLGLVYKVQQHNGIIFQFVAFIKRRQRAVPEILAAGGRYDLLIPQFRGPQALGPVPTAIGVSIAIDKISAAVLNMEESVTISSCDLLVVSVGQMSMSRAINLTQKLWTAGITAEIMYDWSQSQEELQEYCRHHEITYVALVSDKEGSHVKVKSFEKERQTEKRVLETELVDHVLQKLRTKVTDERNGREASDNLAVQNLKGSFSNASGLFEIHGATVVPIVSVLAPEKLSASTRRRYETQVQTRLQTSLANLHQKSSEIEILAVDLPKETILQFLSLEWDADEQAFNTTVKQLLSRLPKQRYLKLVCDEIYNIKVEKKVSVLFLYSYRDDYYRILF

[9] = target: Focal adhesion kinase 1 (Homo sapiens) (UniProt Q05397); assay: Inhibition of FAK Lys1 labeling site in human A-375 cells at 0.05 uM by KiNativ Profiling analysis relative to control; type: cell-based
Focal adhesion kinase 1 (Homo sapiens), sequence (Q05397 2-1052 limits assumed): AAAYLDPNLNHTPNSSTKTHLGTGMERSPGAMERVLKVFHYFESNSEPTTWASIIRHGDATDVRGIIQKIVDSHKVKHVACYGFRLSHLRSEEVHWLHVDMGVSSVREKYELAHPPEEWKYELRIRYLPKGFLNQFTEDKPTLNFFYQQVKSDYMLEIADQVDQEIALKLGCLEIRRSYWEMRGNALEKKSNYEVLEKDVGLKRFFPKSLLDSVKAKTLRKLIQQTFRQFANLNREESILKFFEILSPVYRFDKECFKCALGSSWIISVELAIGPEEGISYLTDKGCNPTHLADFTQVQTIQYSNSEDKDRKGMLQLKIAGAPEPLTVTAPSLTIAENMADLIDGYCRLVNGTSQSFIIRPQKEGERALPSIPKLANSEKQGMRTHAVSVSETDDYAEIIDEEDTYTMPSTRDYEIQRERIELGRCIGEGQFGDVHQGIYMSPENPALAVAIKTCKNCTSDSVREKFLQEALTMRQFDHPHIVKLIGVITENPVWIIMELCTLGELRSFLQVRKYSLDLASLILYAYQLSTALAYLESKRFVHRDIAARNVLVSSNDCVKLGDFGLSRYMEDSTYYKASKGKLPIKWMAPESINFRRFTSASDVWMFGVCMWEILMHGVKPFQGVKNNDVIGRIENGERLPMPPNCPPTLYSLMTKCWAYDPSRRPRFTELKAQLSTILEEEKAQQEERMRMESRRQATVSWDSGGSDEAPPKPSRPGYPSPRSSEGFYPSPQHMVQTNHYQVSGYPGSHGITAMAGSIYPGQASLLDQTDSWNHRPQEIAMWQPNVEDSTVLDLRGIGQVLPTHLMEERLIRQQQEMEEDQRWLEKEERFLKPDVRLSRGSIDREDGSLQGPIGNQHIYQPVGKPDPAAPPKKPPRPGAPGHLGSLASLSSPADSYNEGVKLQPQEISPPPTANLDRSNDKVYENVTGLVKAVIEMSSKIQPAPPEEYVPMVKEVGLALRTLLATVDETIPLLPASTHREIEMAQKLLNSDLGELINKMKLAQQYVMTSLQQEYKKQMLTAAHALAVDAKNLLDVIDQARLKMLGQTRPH

[10] = target: Glycogen synthase kinase-3 alpha (Homo sapiens) (UniProt P49840); assay: Inhibition of GSK3A Lys2 labeling site in human A-375 cells at 0.05 uM by KiNativ Profiling analysis relative to control; type: cell-based
Glycogen synthase kinase-3 alpha (Homo sapiens), sequence (P49840 2-483 limits assumed): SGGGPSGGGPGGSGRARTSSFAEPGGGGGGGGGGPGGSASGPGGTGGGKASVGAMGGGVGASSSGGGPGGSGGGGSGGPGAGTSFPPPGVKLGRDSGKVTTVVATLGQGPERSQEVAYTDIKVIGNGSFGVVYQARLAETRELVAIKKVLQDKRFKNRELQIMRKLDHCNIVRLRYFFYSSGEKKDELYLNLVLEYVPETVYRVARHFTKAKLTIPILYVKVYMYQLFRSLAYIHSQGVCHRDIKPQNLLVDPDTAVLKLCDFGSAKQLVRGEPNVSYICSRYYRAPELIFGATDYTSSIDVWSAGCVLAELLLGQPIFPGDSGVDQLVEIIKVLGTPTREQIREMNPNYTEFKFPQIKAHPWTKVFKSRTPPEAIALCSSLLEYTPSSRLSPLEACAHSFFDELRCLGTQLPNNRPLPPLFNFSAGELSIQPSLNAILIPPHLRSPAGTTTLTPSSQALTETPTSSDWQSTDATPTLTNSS

[11] = target: eIF-2-alpha kinase GCN2 (Homo sapiens) (UniProt Q9P2K8); assay: Inhibition of GCN2 domain2 Lys2 labeling site in human A-375 cells at 5 uM by KiNativ Profiling analysis relative to control; type: cell-based
[12] = Inhibition of p70S6K Lys2 labeling site in human A-375 cells at 0.05 uM by KiNativ Profiling analysis relative to control; conditions: condition cancer
[13] = target: STE20-like serine/threonine-protein kinase (Homo sapiens) (UniProt Q9H2G2); assay: Inhibition of SLK Lys1 labeling site in human A-375 cells at 0.05 uM by KiNativ Profiling analysis relative to control; type: cell-based
[14] = target: T2, Mitogen-activated protein kinase kinase kinase 3 (Homo sapiens) (UniProt Q99759); assay: Inhibition of MAP3K3 Lys1 labeling site in human A-375 cells at 0.5 uM by KiNativ Profiling analysis relative to control; type: cell-based
T2 sequence (whole entry): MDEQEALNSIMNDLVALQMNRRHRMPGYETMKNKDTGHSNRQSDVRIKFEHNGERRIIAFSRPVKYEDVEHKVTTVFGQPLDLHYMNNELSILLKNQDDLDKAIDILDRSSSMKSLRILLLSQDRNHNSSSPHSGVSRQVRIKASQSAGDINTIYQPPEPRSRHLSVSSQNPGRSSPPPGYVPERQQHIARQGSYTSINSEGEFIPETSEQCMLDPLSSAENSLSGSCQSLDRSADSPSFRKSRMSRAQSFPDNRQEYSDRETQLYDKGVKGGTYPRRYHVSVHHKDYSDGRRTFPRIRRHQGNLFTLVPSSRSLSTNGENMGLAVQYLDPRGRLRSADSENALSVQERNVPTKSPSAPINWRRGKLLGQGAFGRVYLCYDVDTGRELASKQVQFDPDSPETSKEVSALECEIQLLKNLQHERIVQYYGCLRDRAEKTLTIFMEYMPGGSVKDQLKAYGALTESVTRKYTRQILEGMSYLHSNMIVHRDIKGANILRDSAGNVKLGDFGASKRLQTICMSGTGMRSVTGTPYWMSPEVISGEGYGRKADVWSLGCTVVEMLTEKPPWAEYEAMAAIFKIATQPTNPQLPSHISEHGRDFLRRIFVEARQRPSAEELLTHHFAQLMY

[15] = target: MAP/microtubule affinity-regulating kinase 3 (Homo sapiens) (UniProt P27448); assay: Inhibition of MARK3 Lys2 labeling site in human A-375 cells at 5 uM by KiNativ Profiling analysis relative to control; type: cell-based
[16] = target: 3-phosphoinositide-dependent protein kinase 1 (Homo sapiens) (UniProt O15530); assay: Inhibition of PDK1 Protein Kinase Domain in human A-375 cells at 5 uM by KiNativ Profiling analysis relative to control
[17] = target: Calcium/calmodulin-dependent protein kinase type 1 (Homo sapiens) (UniProt Q14012); assay: Inhibition of CAMK1 alpha Lys1 labeling site in human A-375 cells at 5 uM by KiNativ Profiling analysis relative to control; type: cell-based
Calcium/calmodulin-dependent protein kinase type 1 (Homo sapiens), sequence (Q14012 whole entry, looked up): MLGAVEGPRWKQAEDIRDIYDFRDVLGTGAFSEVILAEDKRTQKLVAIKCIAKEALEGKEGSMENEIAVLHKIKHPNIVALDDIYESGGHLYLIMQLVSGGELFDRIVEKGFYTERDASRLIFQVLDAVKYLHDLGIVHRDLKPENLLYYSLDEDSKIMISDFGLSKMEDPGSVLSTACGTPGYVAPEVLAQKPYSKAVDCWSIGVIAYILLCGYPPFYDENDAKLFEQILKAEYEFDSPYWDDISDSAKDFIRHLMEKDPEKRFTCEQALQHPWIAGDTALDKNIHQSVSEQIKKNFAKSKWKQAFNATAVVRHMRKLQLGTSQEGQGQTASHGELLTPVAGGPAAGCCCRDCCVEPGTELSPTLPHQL
Outline: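 Intact A375 melanoma cells were treated with compound at 5 or 0.5 μM, then lysed. Lysate kinases were labeled with a lysine-reactive ATP or ADP-biotin probe (KiNativ). Inhibition is read as protection of each kinase labeling site from probe labeling.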

SMILES | inhibition [1] | inhibition [2] [%] | inhibition [3] [%] | inhibition [4] [%] | inhibition [5] [%] | inhibition [6] [%] | inhibition [7] [%] | inhibition [8] [%] | inhibition [9] [%] | inhibition [10] [%] | inhibition [11] [%] | inhibition at 0.05 µM [12] [%] | inhibition [13] [%] | inhibition [14] [%] | inhibition [15] [%] | inhibition [16] [%] | inhibition [17] [%]
CNc1cc(Oc2cc(C(=O)Nc3cc(-n4cnc(C)c4)cc(C(F)(F)F)c3)ccc2C)ncn1 | inactive |  |  |  |  |  |  |  |  |  |  |  |  |  |  |  | 
CCN1CCN(Cc2ccc(NC(=O)c3ccc(C)c(Oc4ccnc5[nH]ccc45)c3)cc2C(F)(F)F)CC1 |  | 70.8 | 9.4 | 6.1 | 30 | 7.4 | 87 | 37.6 | 1 | 0.3 | 44.3 | -7.2 | 13 | 42 | 7.8 | 9 | 91.8
CCN1CCN(Cc2ccc(NC(=O)c3ccc(C)c(/C=C/c4cnc5[nH]ccc5c4OC)c3)cc2C(F)(F)F)CC1 |  | 48.1 | 6.4 | -8.3 | 19.2 | 61.1 | 30 | 81.1 | 4.7 | 14.4 | 83.3 | -27 | 2.2 | 33.4 | 8.9 | 15.8 | 31.9
CNc1cc(Oc2cc(C(=O)Nc3cc(N4CCN(C)CC4)cc(C(F)(F)F)c3)ccc2C)ncn1 | inactive |  |  |  |  |  |  |  |  |  |  |  |  |  |  |  | 
